According to ChEMBL document CHEMBL1129507, “Betulinic acid derivatives: a new class of human immunodeficiency virus type 1 specific inhibitors with a new mode of action” (J Med Chem, 1996):
pIC50: −log10 of the molar value.

Experiments:
CCRF-CEM [1] = assay: Ability to inhibit the cytopathic effect induced by HIV-1 infection in CEM T-lymphoblastoid tumor cell line; type: functional, cell-based; details: Homo sapiens
In short: (§1)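 CEM 4 cells in RPMI 1640 with 10% heat-inactivated FCS, penicillin, streptomycin, glutamine and polybrene (2 µg/mL), 37 °C, 5% CO2. Compound dilutions or PBS preincubated with cells for 1 h, then infected with HIV-1 IIIB/LAI (100-200 CCID50) and cultured ≥5 days. Mock-infected parallel cultures for cytotoxicity. Absorbance read at 540 nm; IC50 for 50% protection against cytopathogenicity, mean of ≥2 experiments.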

MT4 [2] = assay: Ability to inhibit the cytopathic effect induced by HIV-1 infection in MT-4 cells; type: functional, cell-based; details: Homo sapiens
In short: (§2)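 MT-4 cells infected with HIV-1 strain IIIB/LAI. Protection from virus-induced cytopathogenicity measured by the MTT method. IC50 is the concentration giving 50% protection, mean of at least two experiments.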

CCRF-CEM [3] = assay: Ability to inhibit the cytopathic effect induced by HIV-1 infection in CEM T-lymphoblastoid tumor cell line; NA=not active.; type: functional, cell-based, Homo sapiens; in short: as §1
MT4 [4] = assay: Ability to inhibit the cytopathic effect induced by HIV-1 infection in MT-4 cells; NA=not active.; type: functional, cell-based, Homo sapiens; in short: as §2

SMILES | pIC50 (CCRF-CEM [1]) | pIC50 (MT4 [2]) | IC50 (CCRF-CEM [3]) | IC50 (MT4 [4])
C=C(CSCCN(CC)CC)[C@@H]1CC[C@]2(C(=O)NCCCCCCCCCCC(=O)O)CC[C@]3(C)[C@H](CCC4[C@@]5(C)CC[C@H](O)C(C)(C)[C@@H]5CC[C@]43C)[C@@H]12 (stereo partly specified) | 6.00 | 6.20 | – | –
C=C(CSCC(=O)O)[C@@H]1CC[C@]2(C(=O)NCCCCCCCCCCC(=O)O)CC[C@]3(C)[C@H](CCC4[C@@]5(C)CC[C@H](O)C(C)(C)[C@@H]5CC[C@]43C)[C@@H]12 (stereo partly specified) | – | 5.79 | Not Active | –
C=C(C)[C@@H]1CC[C@]2(C(=O)N(C)CCCCCCCCCCC(=O)O)CC[C@]3(C)[C@H](CCC4[C@@]5(C)CC[C@H](O)C(C)(C)[C@@H]5CC[C@]43C)[C@@H]12 (stereo partly specified) | – | – | Not Active | Not Active
C=C(C)[C@@H]1CC[C@]2(CNCCCCCCCCCCC(=O)O)CC[C@]3(C)[C@H](CCC4[C@@]5(C)CC[C@H](O)C(C)(C)[C@@H]5CC[C@]43C)[C@@H]12 (stereo partly specified) | – | – | Not Active | –
C=C(C)[C@@H]1CC[C@]2(C(=O)OCCCCCCCCCCC(=O)O)CC[C@]3(C)[C@H](CCC4[C@@]5(C)CC[C@H](O)C(C)(C)[C@@H]5CC[C@]43C)[C@@H]12 (stereo partly specified) | – | – | Not Active | Not Active
C=C(C)[C@@H]1CC[C@]2(NC(=O)NCCCCCCCCCC(=O)O)CC[C@]3(C)[C@H](CCC4[C@@]5(C)CC[C@H](O)C(C)(C)[C@@H]5CC[C@]43C)[C@@H]12 (stereo partly specified) | – | – | Not Active | Not Active
CC1(C)C(O)CC[C@@]2(C)C1CC[C@]1(C)C2CCC2C3[C@H](C(=O)O)CC[C@]3(C(=O)NCCCCCCCCCCC(=O)O)CC[C@]21C (stereo partly specified) | 4.30 | 5.05 | – | –
C=C(CNC(C)=O)[C@@H]1CC[C@]2(C(=O)NCCCCCCCCCCC(=O)O)CC[C@]3(C)[C@H](CCC4[C@@]5(C)CC[C@H](O)C(C)(C)[C@@H]5CC[C@]43C)[C@@H]12 (stereo partly specified) | 5.90 | 6.59 | – | –
CC(=O)[C@@H]1CC[C@]2(C(=O)NCCCCCCCCCCC(=O)O)CC[C@]3(C)C(CCC4[C@@]5(C)CCC(O)C(C)(C)C5CC[C@]43C)C12 (stereo partly specified) | 4.92 | – | – | –
C=C(C)[C@@H]1CC[C@]2(NC(=O)CCCCCCCCCCC(=O)O)CC[C@]3(C)[C@H](CCC4[C@@]5(C)CC[C@H](O)C(C)(C)[C@@H]5CC[C@]43C)[C@@H]12 (stereo partly specified) | – | – | Not Active | Not Active
C=C(C)[C@@H]1CC[C@]2(C(=O)NCCCCCCCCCCC(=O)O)CC[C@]3(C)[C@H](CCC4[C@@]5(C)CC[C@H](OC)C(C)(C)[C@@H]5CC[C@]43C)[C@@H]12 (stereo partly specified) | – | – | Not Active | Not Active
C=C(CNCC(=O)O)[C@@H]1CC[C@]2(C(=O)NCCCCCCCCCCC(=O)O)CC[C@]3(C)[C@H](CCC4[C@@]5(C)CC[C@H](O)C(C)(C)[C@@H]5CC[C@]43C)[C@@H]12 (stereo partly specified) | – | – | Not Active | –
C=C(CN1CCCC1)[C@@H]1CC[C@]2(C(=O)NCCCCCCCCCCC(=O)O)CC[C@]3(C)[C@H](CCC4[C@@]5(C)CC[C@H](O)C(C)(C)[C@@H]5CC[C@]43C)[C@@H]12 (stereo partly specified) | 6.00 | 6.38 | – | –
C=C(CNCCO)[C@@H]1CC[C@]2(C(=O)NCCCCCCCCCCC(=O)O)CC[C@]3(C)[C@H](CCC4[C@@]5(C)CC[C@H](O)C(C)(C)[C@@H]5CC[C@]43C)[C@@H]12 (stereo partly specified) | 5.24 | 5.70 | – | –
C=C(C)[C@@H]1CC[C@]2(C(=O)NCCCCCCCCCCC(=O)O)CC[C@]3(C)[C@H](CCC4[C@@]5(C)CC[C@@H](O)C(C)(C)[C@@H]5CC[C@]43C)[C@@H]12 (stereo partly specified) | 5.52 | 5.60 | – | –
C=C(C)[C@@H]1CC[C@]2(C(=O)NCCCCCCCCCCC(=O)O)CC[C@]3(C)C(CCC4[C@@]5(C)CC(O)C(O)C(C)(C)C5CC[C@]43C)C12 (stereo partly specified) | – | – | Not Active | –
C=C(C)[C@@H]1CC[C@]2(C(=O)NCCCCCCCCCCC(=O)O)CC[C@]3(C)C(CC[C@@H]4[C@@]5(C)CC=CC(C)(C)C5CC[C@]43C)C12 (stereo partly specified) | 5.74 | 5.59 | – | –
CC(C)[C@@H]1CC[C@]2(C(=O)NCCCCCCCCCCC(=O)O)CC[C@]3(C)C(CC[C@@H]4[C@@]5(C)CCC(O)C(C)(C)C5CC[C@]43C)C12 (stereo partly specified) | 5.82 | 6.24 | – | –
C=C(C)[C@@H]1CC[C@]2(C(=O)NCCCCCCCCCCC(=O)O)CC[C@]3(C)C(CC[C@@H]4[C@@]5(C)C=C(O)C(=O)C(C)(C)C5CC[C@]43C)C12 (stereo partly specified) | 5.52 | – | – | –
C=C(C)[C@@H]1CC[C@]2(C(=O)NCCCCCCCCCCC(=O)O)CC[C@]3(C)[C@H](CCC4[C@@]5(C)CCCC(C)(C)[C@@H]5CC[C@]43C)[C@@H]12 (stereo partly specified) | – | – | Not Active | –
C=C(C)[C@@H]1CC[C@]2(C(=O)NCCCCCCCCCCC(=O)O)CC[C@]3(C)[C@H](CCC4[C@@]5(C)CC[C@H](N)C(C)(C)[C@@H]5CC[C@]43C)[C@@H]12 (stereo partly specified) | – | – | Not Active | –
C=C(C)[C@@H]1CC[C@]2(C(=O)NCCCCCCCCCCC(=O)O)CC[C@]3(C)[C@H](CCC4[C@@]5(C)CC[C@H](O)C(C)(C)[C@@H]5CC[C@]43C)[C@@H]12 (stereo partly specified) | 6.64 | 6.36 | – | –
C=C(CSCCO)[C@@H]1CC[C@]2(C(=O)NCCCCCCCCCCC(=O)O)CC[C@]3(C)[C@H](CCC4[C@@]5(C)CC[C@H](O)C(C)(C)[C@@H]5CC[C@]43C)[C@@H]12 (stereo partly specified) | 6.54 | 6.57 | – | –
C=C(CN)[C@@H]1CC[C@]2(C(=O)NCCCCCCCCCCC(=O)O)CC[C@]3(C)[C@H](CCC4[C@@]5(C)CC[C@H](O)C(C)(C)[C@@H]5CC[C@]43C)[C@@H]12 (stereo partly specified) | – | – | Not Active | –
C=C(CO)[C@@H]1CC[C@]2(C(=O)NCCCCCCCCCCC(=O)O)CC[C@]3(C)[C@H](CCC4[C@@]5(C)CC[C@H](O)C(C)(C)[C@@H]5CC[C@]43C)[C@@H]12 (stereo partly specified) | 6.70 | 6.42 | – | –
C=C(CSc1ccc(F)cc1)[C@@H]1CC[C@]2(C(=O)NCCCCCCCCCCC(=O)O)CC[C@]3(C)[C@H](CCC4[C@@]5(C)CC[C@H](O)C(C)(C)[C@@H]5CC[C@]43C)[C@@H]12 (stereo partly specified) | 5.70 | 5.86 | – | –
C=C(C)[C@@H]1CC[C@]2(C(=O)NCCCCCCCCCCC(=O)O)CC[C@]3(C)[C@H](CCC4[C@@]5(C)CCC(=O)C(C)(C)[C@@H]5CC[C@]43C)[C@@H]12 (stereo partly specified) | 5.92 | 6.48 | – | –
